According to article PMC2874077 (Journal of medicinal chemistry, 2010):
“Also recorded” adds a separate entry of the source. Like-named read-outs stand apart in the source and are kept apart here.

Experiments:
[1] = biological target: T1, human arginase I (Homo sapiens, UniProt P05089); assay: Fixed-point kinetic assay with [14C-guanidino]-L-arginine; format: biochemical; conditions: for mode of inhibition: from Lineweaver-Burk plots
T1 sequence (P05089 1-322): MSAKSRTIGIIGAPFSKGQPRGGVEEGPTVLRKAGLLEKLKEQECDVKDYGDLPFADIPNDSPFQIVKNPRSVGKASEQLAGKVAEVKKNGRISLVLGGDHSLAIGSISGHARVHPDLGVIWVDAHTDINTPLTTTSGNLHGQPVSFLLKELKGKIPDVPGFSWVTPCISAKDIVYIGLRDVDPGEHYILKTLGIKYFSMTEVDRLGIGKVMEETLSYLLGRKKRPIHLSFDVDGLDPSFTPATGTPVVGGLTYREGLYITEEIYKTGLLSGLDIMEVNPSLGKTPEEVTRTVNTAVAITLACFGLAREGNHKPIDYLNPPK
Outline: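 Affinity derived from a replot of v0/vi (velocity without/with inhibitor) against inhibitor concentration. Mode of inhibition (competitive or noncompetitive) assigned from Lineweaver-Burk plots at several inhibitor concentrations.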

[2] = tested on: airways hyperresponsiveness in OVA/OVA Balb/C mice; conditions: cited from earlier work
[3] = tested on: airways hyperresponsiveness in OVA/OVA Balb/C mice; format: in vivo, mouse
Outline: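 Female Balb/C mice (6–8 weeks) were sensitized i.p. with 25 μg OVA plus 1 mg aluminium hydroxide on days 0 and 7, then given nebulized 6% OVA in PBS, or PBS, 25 min/day on days 14–20. On day 21: ketamine/xylazine anaesthesia, intubation, FlexiVent ventilation.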

[4] = OVA/OVA mice, nebulized 80 μg/g

Nc1ncc(C[C@H](N)C(=O)O)[nH]1 [2AH, L-2-aminohistidine]
mode of inhibition [1]: noncompetitive

Nc1ncc(CC[C@H](N)C(=O)O)[nH]1 [AHH, 2-aminohomohistidine]
mode of inhibition [1]: competitive

N[C@@H](CSCCB(O)O)C(=O)O [BEC, S-(2-boronoethyl)-L-cysteine]
airways hyperresponsiveness ([2]; murine models of allergic airways inflammation ref 8a): reduces
maximum central airways responsiveness (RN max) to methacholine ([2]; same model, earlier study ref 8a): attenuates

Nc1ncc[nH]1 [2-Aminoimidazole, reference compound]
mode of inhibition [1]: noncompetitive

Nc1ncc(CCCC(N)C(=O)O)[nH]1 (stereo not shown) [A4P, 2-amino-5-(2-aminoimidazol-4-yl)-pentanoic acid]
inhibitory activity ([1]; enzymological assay): lacks inhibitory activity

Nc1nccn1CCC[C@H](N)C(=O)O [A1P, 2-(S)-amino-5-(2-aminoimidazol-1-yl)-pentanoic acid]
mode of inhibition [1]: competitive
maximum resistance of the central airways (RN) following methacholine challenge [3, 4]: significantly attenuated; also recorded: notably decreased
total resistance of the respiratory system (R) following methacholine challenge [3, 4]: attenuated significantly
airways hyperresponsiveness ([3]; murine model of allergic airways inflammation): significantly attenuates; also recorded: significantly reduces
